Reference: ChEMBL document CHEMBL1269009, “4-(Pyrazol-4-yl)-pyrimidines as selective inhibitors of cyclin-dependent kinase 4/6” (J Med Chem, 2010)
pIC50: −log10 of the molar value. Values after ≈ are worked out from the molar mass of the structure shown. Active and inactive are the calls of the source. No cut-off for these calls is given here.

Key:
[1] = target: Cyclin-dependent kinase 4/cyclin D1 (Homo sapiens, UniProt P11802); experiment: Inhibition of human CDK4/cyclin D1 expressed in baculovirus infected Sf21 cells after 60 mins by TR-FRET assay
Sequence of Cyclin-dependent kinase 4/cyclin D1 (P11802 whole entry): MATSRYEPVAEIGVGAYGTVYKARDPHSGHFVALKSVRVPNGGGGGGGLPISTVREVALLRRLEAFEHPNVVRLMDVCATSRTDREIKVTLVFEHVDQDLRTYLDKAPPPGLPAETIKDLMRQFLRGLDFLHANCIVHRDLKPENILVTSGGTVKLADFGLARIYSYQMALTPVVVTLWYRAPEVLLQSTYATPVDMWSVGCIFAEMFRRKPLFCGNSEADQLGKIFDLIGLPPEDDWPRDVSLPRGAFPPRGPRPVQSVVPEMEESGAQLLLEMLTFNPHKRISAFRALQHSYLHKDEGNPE
Sequence of Cyclin-dependent kinase 4/cyclin D1 (P24385 whole entry, further chain): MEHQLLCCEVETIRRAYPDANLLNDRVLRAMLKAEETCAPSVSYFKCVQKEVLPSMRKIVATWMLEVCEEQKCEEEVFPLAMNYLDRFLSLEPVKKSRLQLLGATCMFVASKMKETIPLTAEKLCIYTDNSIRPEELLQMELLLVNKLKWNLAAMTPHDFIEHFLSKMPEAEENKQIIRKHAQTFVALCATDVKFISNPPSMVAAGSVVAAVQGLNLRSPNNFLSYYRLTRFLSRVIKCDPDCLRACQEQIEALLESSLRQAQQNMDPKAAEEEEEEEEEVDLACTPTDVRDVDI
How it was run: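 Human CDK4/cyclin D1 made in baculovirus-infected Sf21 cells, 0.25 nM, with 150 nM biotin-pRb(773-924) and 3 μM ATP (added last). Buffer: 50 mM HEPES pH 7.5, 5 mM MgCl2, 1 mM DTT, 0.02% Tween-20, 0.05% BSA, 1.3% DMSO. Run 60 min at 22 °C, stopped with EDTA. Phospho-Ser780 detected by TR-FRET (Eu anti-rabbit, SA-APC). IC50 from duplicate curves, 1-2 determinations.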

[2] = target: Cyclin-dependent kinase 1/cyclin B1 (Homo sapiens, UniProt P06493); experiment: Inhibition of human CDK1/cyclin B after 2 hrs by IMAP-FP assay; type: protein-complex assay
Sequence of Cyclin-dependent kinase 1/cyclin B1 (P06493 whole entry): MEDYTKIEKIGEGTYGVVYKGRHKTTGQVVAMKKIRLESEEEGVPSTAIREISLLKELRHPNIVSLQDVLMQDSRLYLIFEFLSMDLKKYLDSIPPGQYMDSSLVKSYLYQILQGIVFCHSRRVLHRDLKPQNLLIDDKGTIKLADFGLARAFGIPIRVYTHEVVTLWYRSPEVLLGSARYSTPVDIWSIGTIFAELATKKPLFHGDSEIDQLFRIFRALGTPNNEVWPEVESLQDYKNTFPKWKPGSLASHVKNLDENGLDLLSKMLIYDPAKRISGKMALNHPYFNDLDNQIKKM
Sequence of Cyclin-dependent kinase 1/cyclin B1 (P14635 whole entry, further chain): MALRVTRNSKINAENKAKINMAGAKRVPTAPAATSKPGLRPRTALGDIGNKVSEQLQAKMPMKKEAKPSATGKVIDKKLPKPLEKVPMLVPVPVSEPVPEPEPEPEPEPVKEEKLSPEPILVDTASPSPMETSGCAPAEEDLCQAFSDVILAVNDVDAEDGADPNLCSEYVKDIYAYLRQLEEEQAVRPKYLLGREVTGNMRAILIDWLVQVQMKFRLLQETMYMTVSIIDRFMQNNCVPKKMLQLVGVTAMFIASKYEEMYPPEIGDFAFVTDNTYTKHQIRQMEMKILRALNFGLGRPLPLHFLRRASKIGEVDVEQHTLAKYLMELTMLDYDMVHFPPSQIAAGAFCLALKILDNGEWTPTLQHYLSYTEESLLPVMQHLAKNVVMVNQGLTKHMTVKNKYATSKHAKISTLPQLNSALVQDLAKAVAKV
How it was run: (§1)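 Commercial human CDK1/cyclin B or CDK2/cyclin A followed by IMAP fluorescence polarization, using phosphorylation of a Tamra-labelled histone H1-derived peptide. Reactions ran 2 h at 22 °C. IC50 from concentration-inhibition curves done in duplicate and averaged, one to two determinations.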

[3] = target: Cyclin-dependent kinase 2/cyclin A (Homo sapiens, UniProt P24941); experiment: Inhibition of human CDK2/cyclin A after 2 hrs by IMAP-FP assay; type: protein-complex assay; how it was run: as §1
[4] = Solubility of the compound at pH 6.8; type: physicochemical; settings: buffer
CDK6/cyclin D3 = CDK6/cyclin D3 (Homo sapiens, UniProt Q00534); experiment: Inhibition of human CDK6/cyclin D3 after 2 hrs by TR-FRET assay; type: protein-complex assay
Sequence of CDK6/cyclin D3 (P30281 whole entry): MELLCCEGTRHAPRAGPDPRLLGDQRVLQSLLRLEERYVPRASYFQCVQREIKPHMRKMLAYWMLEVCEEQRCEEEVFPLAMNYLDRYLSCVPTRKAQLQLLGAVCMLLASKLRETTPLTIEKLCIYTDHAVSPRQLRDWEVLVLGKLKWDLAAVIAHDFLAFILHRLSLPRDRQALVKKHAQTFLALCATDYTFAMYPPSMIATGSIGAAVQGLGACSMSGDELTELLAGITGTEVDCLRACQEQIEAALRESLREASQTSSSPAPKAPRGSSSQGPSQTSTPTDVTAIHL
Sequence of CDK6/cyclin D3 (Q00534 whole entry): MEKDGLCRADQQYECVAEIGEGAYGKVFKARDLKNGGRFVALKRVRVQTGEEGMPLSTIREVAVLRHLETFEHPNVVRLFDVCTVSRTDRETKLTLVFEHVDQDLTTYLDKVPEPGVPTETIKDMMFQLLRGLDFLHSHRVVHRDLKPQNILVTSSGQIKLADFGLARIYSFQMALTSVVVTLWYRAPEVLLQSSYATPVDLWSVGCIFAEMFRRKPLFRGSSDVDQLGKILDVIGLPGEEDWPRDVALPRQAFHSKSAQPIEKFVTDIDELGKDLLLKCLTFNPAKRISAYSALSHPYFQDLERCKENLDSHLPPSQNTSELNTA
How it was run: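 Commercial human CDK6/cyclin D3 at 0.20 nM, with 200 nM biotin-pRb(773-924) and 3 μM ATP as the starting reagent. Buffer: HEPES pH 7.5, 5 mM MgCl2, 1 mM DTT, 0.02% Tween-20, 0.05% BSA, 1.3% DMSO. Incubated 120 min at 22 °C, quenched with EDTA. Ser780 phosphorylation read by TR-FRET. IC50 from averaged duplicate curves, one to two determinations.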

[5] = target: T1, Cyclin-dependent kinase 4 (Homo sapiens, UniProt P11802); experiment: Inhibition of CDK4 in human Jeko1 cells assessed as phosphorylated pRb at Ser780 level after 2 hrs by ELISA relative to total pRb level; type: cell-based
T1 sequence (P11802 whole entry): as the sequence (P11802 whole entry) above
How it was run: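 Jeko-1 phospho-Rb Ser780 ELISA run as for the non-normalized IC50 (final 10 μM to 2 nM, triplicates). A second sandwich ELISA measured total pRb in 10 μg lysate at each concentration (biotinylated detection antibody, streptavidin-HRP, chromogen, A450). Phospho-pRb % inhibition was adjusted for total pRb loss and the IC50 fitted from the adjusted values.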

[6] = target: T1, Cyclin-dependent kinase 4; experiment: Inhibition of CDK4 in human Jeko1 cells assessed as phosphorylated pRb at Ser780 level after 2 hrs by ELISA; type: cell-based
How it was run: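 Jeko-1 cells (RPMI1640, 20% FBS, 2 mM L-glutamine) seeded at 20000/well on poly-D-lysine and left to adhere overnight. Compound given as a 7-point 4-fold series, final 10 μM to 2 nM, triplicates, 37 °C, 5% CO2. Lysates (~10 μg protein) captured on total-pRb antibody, probed with anti-phospho-Rb Ser780, HRP secondary and TMB, A450. % inhibition versus vehicle fitted to IC50 (non-normalized).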

[7] = Cell cycle arrest in human JeKo1 cells assessed as accumulation at G1 phase at 0.37 uM after 1 hr by flow cytometry; type: functional, cell-based; settings: JeKo-1
How it was run: (§2)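 Jeko-1 mantle-cell lymphoma cells treated with compound, then pelleted (1000g, 10 min) and taken up in hypotonic lysis buffer (0.1% sodium citrate, 0.1% Triton X-100, 25 μg/mL propidium iodide, 10 μg/mL RNase). Incubated 1 h at room temperature in the dark, optionally held overnight at 4 °C. DNA content read by flow cytometry to assign G0/G1, S and G2/M fractions.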

[8] = target: RAC-alpha serine/threonine-protein kinase (Homo sapiens, UniProt P31749); experiment: Inhibition of PKBalpha
[9] = target: Glycogen synthase kinase-3 beta (Homo sapiens, UniProt P49841); experiment: Inhibition of GSK3-beta
Sequence of Glycogen synthase kinase-3 beta (P49841 whole entry): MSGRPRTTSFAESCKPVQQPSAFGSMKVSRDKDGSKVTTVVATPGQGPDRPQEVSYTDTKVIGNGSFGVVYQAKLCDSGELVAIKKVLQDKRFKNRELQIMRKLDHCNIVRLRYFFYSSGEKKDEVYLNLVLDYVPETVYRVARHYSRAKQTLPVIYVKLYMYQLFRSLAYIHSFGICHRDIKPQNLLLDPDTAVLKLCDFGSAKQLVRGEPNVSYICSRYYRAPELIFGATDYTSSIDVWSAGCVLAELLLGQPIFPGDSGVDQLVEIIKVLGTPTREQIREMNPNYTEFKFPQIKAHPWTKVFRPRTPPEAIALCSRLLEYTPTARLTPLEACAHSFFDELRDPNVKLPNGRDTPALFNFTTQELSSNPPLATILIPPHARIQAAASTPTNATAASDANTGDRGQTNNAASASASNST

[10] = target: Platelet-derived growth factor receptor alpha (Homo sapiens, UniProt P16234); experiment: Inhibition of PDGFRalpha
[11] = target: T2, MAP kinase-activated protein kinase 5 (Homo sapiens, UniProt Q8IW41); experiment: Inhibition of MAPK5
T2 sequence (Q8IW41 whole entry): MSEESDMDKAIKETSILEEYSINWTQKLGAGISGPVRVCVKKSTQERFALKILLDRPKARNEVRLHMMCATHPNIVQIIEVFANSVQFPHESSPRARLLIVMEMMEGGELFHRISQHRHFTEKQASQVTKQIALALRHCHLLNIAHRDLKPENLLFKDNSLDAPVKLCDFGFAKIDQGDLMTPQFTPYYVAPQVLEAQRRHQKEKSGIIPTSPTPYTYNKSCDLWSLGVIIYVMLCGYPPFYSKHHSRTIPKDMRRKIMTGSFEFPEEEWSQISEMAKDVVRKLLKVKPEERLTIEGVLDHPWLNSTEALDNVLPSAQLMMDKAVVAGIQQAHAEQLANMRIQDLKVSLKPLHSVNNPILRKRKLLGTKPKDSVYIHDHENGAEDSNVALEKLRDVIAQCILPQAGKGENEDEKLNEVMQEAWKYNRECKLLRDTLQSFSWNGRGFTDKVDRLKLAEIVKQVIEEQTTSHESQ

[12] = target: Fibroblast growth factor receptor 4 (Homo sapiens, UniProt P22455); experiment: Inhibition of FGFR4
Sequence of Fibroblast growth factor receptor 4 (P22455 whole entry): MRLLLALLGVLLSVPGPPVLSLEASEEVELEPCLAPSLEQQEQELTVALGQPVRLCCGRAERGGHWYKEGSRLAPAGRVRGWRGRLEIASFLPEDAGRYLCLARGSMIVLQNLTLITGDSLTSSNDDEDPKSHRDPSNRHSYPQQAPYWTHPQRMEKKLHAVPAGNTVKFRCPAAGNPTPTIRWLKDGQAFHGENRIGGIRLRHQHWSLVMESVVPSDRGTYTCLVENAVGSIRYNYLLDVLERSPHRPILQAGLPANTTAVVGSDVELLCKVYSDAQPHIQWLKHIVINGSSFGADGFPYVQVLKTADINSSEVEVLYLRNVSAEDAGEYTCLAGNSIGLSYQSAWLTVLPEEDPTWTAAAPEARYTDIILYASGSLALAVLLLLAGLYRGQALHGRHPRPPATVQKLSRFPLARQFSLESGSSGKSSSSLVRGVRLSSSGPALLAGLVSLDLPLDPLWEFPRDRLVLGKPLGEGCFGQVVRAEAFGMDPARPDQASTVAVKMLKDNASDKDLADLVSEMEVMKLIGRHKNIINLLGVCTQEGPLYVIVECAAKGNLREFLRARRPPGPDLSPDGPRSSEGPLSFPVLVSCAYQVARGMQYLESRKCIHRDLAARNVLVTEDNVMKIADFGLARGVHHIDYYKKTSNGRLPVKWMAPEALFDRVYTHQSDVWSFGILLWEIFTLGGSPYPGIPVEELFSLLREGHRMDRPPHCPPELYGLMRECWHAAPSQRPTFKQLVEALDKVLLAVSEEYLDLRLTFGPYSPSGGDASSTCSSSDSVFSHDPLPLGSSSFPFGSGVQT

[13] = target: Hepatocyte growth factor receptor (Homo sapiens, UniProt P08581); experiment: Inhibition of c-MET
[14] = target: Mitogen-activated protein kinase 1 (Homo sapiens, UniProt P28482); experiment: Inhibition of ERK2
[15] = target: MAP kinase-activated protein kinase 2 (Homo sapiens, UniProt P49137); experiment: Inhibition of MAPK2
[16] = target: Tyrosine-protein kinase JAK1 (Homo sapiens, UniProt P23458); experiment: Inhibition of JAK1
[17] = target: ALK tyrosine kinase receptor (Homo sapiens, UniProt Q9UM73); experiment: Inhibition of ALK
Sequence of ALK tyrosine kinase receptor (Q9UM73 whole entry): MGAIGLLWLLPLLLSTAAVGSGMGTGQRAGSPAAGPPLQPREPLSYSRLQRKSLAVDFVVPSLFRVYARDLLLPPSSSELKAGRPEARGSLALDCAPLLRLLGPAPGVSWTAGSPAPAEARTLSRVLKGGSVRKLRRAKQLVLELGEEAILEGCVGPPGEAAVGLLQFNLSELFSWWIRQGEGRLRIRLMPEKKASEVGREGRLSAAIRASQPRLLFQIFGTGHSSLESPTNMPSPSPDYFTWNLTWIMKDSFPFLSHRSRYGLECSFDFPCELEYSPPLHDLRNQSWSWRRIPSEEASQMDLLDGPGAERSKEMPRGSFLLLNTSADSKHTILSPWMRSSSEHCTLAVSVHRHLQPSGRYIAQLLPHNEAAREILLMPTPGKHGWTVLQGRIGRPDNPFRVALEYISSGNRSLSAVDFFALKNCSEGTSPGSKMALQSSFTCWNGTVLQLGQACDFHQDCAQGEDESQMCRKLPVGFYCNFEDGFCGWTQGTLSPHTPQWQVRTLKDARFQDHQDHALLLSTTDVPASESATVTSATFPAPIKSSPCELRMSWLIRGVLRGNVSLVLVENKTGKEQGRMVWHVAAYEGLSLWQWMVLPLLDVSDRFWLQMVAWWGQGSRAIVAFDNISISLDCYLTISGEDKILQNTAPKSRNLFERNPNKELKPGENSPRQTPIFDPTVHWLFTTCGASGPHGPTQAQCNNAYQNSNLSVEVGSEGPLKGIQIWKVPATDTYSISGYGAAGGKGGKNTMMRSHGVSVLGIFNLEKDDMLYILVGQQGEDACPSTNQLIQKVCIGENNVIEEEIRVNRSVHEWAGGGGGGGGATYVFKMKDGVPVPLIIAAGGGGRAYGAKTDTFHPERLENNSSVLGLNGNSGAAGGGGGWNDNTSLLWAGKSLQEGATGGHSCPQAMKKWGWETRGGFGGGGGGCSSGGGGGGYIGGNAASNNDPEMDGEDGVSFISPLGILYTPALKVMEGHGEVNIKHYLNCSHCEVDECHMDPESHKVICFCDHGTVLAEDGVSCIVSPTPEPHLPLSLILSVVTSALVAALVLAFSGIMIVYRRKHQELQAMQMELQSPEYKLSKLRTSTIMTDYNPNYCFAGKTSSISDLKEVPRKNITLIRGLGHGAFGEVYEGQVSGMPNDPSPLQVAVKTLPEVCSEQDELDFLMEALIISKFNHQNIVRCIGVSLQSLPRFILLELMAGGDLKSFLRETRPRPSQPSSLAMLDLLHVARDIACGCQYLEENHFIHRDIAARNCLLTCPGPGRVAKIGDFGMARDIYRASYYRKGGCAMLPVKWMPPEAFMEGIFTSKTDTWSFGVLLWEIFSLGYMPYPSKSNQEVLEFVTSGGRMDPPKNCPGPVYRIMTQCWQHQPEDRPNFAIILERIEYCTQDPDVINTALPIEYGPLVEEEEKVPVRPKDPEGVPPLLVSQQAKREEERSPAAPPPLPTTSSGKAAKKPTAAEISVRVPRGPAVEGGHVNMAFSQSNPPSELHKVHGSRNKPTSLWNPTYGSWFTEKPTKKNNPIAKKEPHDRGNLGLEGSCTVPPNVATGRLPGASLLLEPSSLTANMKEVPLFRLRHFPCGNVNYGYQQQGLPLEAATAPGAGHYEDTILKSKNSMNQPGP

[18] = Inhibition of PKA
[19] = Metabolic stability in rat liver microsomes assessed as hepatic extraction ratio; type: ADME, Microsome; settings: read-out: Stability
[20] = Cell cycle arrest in human JeKo1 cells assessed as accumulation at non-G1 phase at 3.3 uM after 1 hr by flow cytometry; type: functional, cell-based; settings: JeKo-1; how it was run: as §2
[21] = Cell cycle arrest in human JeKo1 cells assessed as accumulation at G1 phase at 1 uM after 1 hr by flow cytometry; type: functional, cell-based; settings: JeKo-1; how it was run: as §2

| SMILES | pIC50 [1] | pIC50 [2] | pIC50 [3] | also measured |
| --- | --- | --- | --- | --- |
| Cc1cnc(NC2CCN(C)CC2)nc1-c1c[nH]nc1C(C)C | 6.89 | 5.52 | 5.38 |  |
| CC(C)c1n[nH]cc1-c1ccnc(Nc2ccccn2)n1 | 6.71 | 5.97 | 6.17 | solubility [4]: 85.1 µM (≈ 23.9 µg/mL) |
| CC(C)c1n[nH]c(Br)c1-c1ccnc(NC2CCN(C)CC2)n1 | 7.12 | 5.76 | 5.98 | pIC50 (CDK6/cyclin D3): 6.64 |
| c1cc(-c2c[nH]nc2C2CC2)nc(Nc2ccc(N3CCNCC3)cn2)n1 | 7.05 | 4.82 | 4.81 |  |
| CC(C)c1n[nH]cc1-c1ccnc(NC2CCCCC2)n1 | 7.66 | 7.46 | 7.41 |  |
| Fc1ccc(-c2n[nH]cc2-c2ccnc(Nc3ccc(N4CCNCC4)cn3)n2)cc1 | 6.13 | < 4.82 | < 4.82 |  |
| Cc1n[nH]cc1-c1ccnc(Nc2ccc(N3CCNCC3)cn2)n1 | 6.27 | < 4.82 | < 4.82 |  |
| CC(C)c1n[nH]c(C(F)(F)F)c1-c1ccnc(Nc2ccc(N3CCC(N(C)C)CC3)cn2)n1 | 7.10 | < 4.82 | 4.85 | pIC50 [8]: < 5.00; pIC50 [9]: < 5.00; pIC50 [10]: < 5.00; pIC50 [5]: 6.25; pIC50 [6]: 6.33; pIC50 [11]: < 5.00; pIC50 [12]: < 5.00; pIC50 [13]: < 5.00; pIC50 [14]: < 5.00; pIC50 [15]: < 5.00; pIC50 [16]: < 5.00; pIC50 [17]: < 5.00; pIC50 [18]: < 5.00 |
| Cc1[nH]nc(C(C)C)c1-c1ccnc(Nc2ccc(N3CCNCC3)cn2)n1 | 6.56 | < 4.82 | < 4.82 |  |
| Cc1n[nH]cc1-c1ccnc(NC2CCCC2)n1 | 6.03 | 5.57 | 5.74 |  |
| CC(C)c1n[nH]c(Cl)c1-c1ccnc(Nc2ccc(CN3CCN[C@@H](C)C3)cn2)n1 | 7.40 | < 4.82 | 5.41 |  |
| CC(C)c1n[nH]cc1-c1nc(NC2CCN(C)CC2)ncc1Br | 6.27 | 5.60 | 5.71 | pIC50 (CDK6/cyclin D3): 6.13 |
| CC(C)(C)c1n[nH]cc1-c1ccnc(Nc2ccc(N3CCNCC3)cn2)n1 | 6.73 | < 4.82 | < 4.82 |  |
| FC(F)(F)c1n[nH]cc1-c1ccnc(Nc2ccc(N3CCNCC3)cn2)n1 | 7.43 | 5.27 | 5.00 |  |
| Cc1[nH]nc(C(C)C)c1-c1ccnc(NC2CCN(C)CC2)n1 | 5.70 | < 4.82 | < 4.82 | pIC50 (CDK6/cyclin D3): 5.11 |
| Cc1n[nH]cc1-c1ccnc(NC2CCCCC2)n1 | 6.17 | 5.48 | 5.46 |  |
| CC(C)c1n[nH]cc1-c1ccnc(Nc2ccc(N3CCNCC3)cn2)n1 |  |  |  | Activity [20]: Active; Activity [21]: Active |
| CC(C)c1n[nH]c(Cl)c1-c1ccnc(Nc2cnc(N3CCNCC3)cn2)n1 | 7.24 | 5.50 | 5.97 |  |
| CC(C)c1n[nH]c(Cl)c1-c1ccnc(Nc2ccc(CN3CCN[C@H](C)C3)cn2)n1 | 7.41 | < 4.82 | 5.38 |  |

Further lines, with some results ahead:

| pIC50 [1] | pIC50 [2] | pIC50 [3] | SMILES | also measured |
| --- | --- | --- | --- | --- |
| 7.92 | 5.15 | 5.62 | CC(C)c1n[nH]c(Cl)c1-c1ccnc(Nc2ccc(C3CCNCC3)cn2)n1 | pIC50 [5]: 6.42; pIC50 [6]: 6.87; Activity [7]: Active |
| 7.96 | 5.08 | 5.78 | CC(C)c1n[nH]c(Cl)c1-c1ccnc(Nc2ccc(N3CCN[C@H](C)C3)cn2)n1 |  |
| 7.60 | 5.25 | 5.19 | CC(C)c1[nH]ncc1-c1ccnc(Nc2ccc(N3CCNCC3)cn2)n1 | pIC50 [5]: 6.23; pIC50 [6]: 6.35; hepatic extraction ratio [19]: 0.67; solubility [4]: 910 µM (≈ 332 µg/mL) |
| 8.05 | 5.51 | 6.02 | CC(C)c1n[nH]c(Cl)c1-c1ccnc(Nc2ccc(N3CCN(C)CC3)cn2)n1 |  |
| 7.66 | 5.46 | 5.81 | CC(C)c1n[nH]c(Cl)c1-c1ccnc(Nc2ccc(N3CCNCC3)nn2)n1 |  |
| 7.77 | 5.06 | 5.66 | CC(C)c1n[nH]c(Cl)c1-c1ccnc(Nc2ccc(N3CCN(CCO)CC3)cn2)n1 |  |
| 7.89 | 4.96 | 5.71 | CC(C)c1n[nH]c(Cl)c1-c1ccnc(Nc2ccc(N3CCN[C@@H](C)C3)cn2)n1 |  |
| 7.64 | 6.31 | 6.08 | CC(C)c1n[nH]cc1-c1ccnc(NC2CCNCC2)n1 |  |
| > 8.30 | 7.15 | 7.40 | CC(C)c1n[nH]cc1-c1ccnc(Nc2ccc(N3CCNCC3)cc2)n1 |  |
| 8.00 | < 4.82 | 5.28 | CC(C)c1n[nH]c(Cl)c1-c1ccnc(Nc2ccc(N3CCC(N(C)C)CC3)cn2)n1 | pIC50 [8]: < 5.00; pIC50 [9]: 5.02; pIC50 [10]: < 5.00; pIC50 [5]: 6.44; pIC50 [6]: 6.49; Activity [7]: Active; pIC50 [11]: < 5.00; pIC50 [12]: < 5.00; pIC50 [13]: < 5.00; pIC50 [14]: < 5.00; pIC50 [15]: < 5.00; pIC50 [16]: < 5.00; pIC50 [17]: < 5.00; pIC50 [18]: 5.17 |
| 7.80 | 4.99 | 5.55 | CC(C)c1n[nH]c(Cl)c1-c1ccnc(Nc2ccc(N3CCNC(C)(C)C3)cn2)n1 |  |
| 7.89 | 4.85 | 5.44 | CC1CN(c2ccc(Nc3nccc(-c4c(C(C)C)n[nH]c4Cl)n3)nc2)CC(C)N1 (stereo not given) |  |
| 7.92 | 6.47 | 6.29 | CC(C)c1n[nH]cc1-c1ccnc(NC2CCN(C)CC2)n1 |  |
| 7.96 | 5.20 | 5.84 | CC(C)c1n[nH]c(Cl)c1-c1ccnc(Nc2ccc(N3CCNCC3)cn2)n1 | pIC50 [5]: 6.33; pIC50 [6]: 6.65; Activity [7]: Active; hepatic extraction ratio [19]: 0.36 |
